According to ChEMBL document CHEMBL1151796, “Novel anticancer agents, kayeassamins C-I from the flower of Kayea assamica of Myanmar” (2008):

What follows are molecules tested on PANC-1 (assay: Cytotoxicity against human PANC1 cells in nutrient-deprived condition). Details: not given.
Assay type: functional
In short: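 PANC-1 cells seeded at 2×10^4 per well, grown 24 h in DMEM at 37 °C, 5% CO₂, PBS-washed, then switched to nutrient-deprived medium (NDM) or DMEM with serial dilutions of pure compounds (1–256 µM). Incubated 24 h, washed, then 2 h with DMEM containing 10% WST-8 and read at 450 nm. Endpoint reported as PC₁₀₀.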
With CCCC(=O)c1c2c(c3oc(=O)cc(CCC)c3c1O)CC(C(C)(C)O)O2 (stereo not given) the Cytotoxicity was 64 µM. With CC[C@H](O)c1cc(=O)oc2c(C(=O)CC(C)C)c(O)c3c(c12)OC(C)(C)C=C3 the Cytotoxicity was 32 µM. For CCCC(=O)c1c(O)c(CC=C(C)C)c2oc(=O)cc(CCC)c2c1O, the Cytotoxicity was 2 µM. For CCCC(=O)c1c(O)c(CC=C(C)C)c(O)c2c(-c3ccccc3)cc(=O)oc12, the Cytotoxicity was 8 µM. In the case of CCCC(=O)c1c2c(c3oc(=O)cc(-c4ccccc4)c3c1O)C=CC(C)(C)O2, the Cytotoxicity is reported as over 256 µM. COc1cc(C[C@H]2C(=O)OC[C@@H]2Cc2ccc(OC)c(OC)c2)ccc1O [ARCTIGENIN] was tested, and the Cytotoxicity was 1 µM. CCCC(=O)c1c(O)c(C/C=C(\C)CCC=C(C)C)c(O)c2c([C@@H](O)CC)cc(=O)oc12 [KAYEASSAMIN A] gave a Cytotoxicity of 1 µM. CCCC(=O)c1c(O)c(C/C=C(\C)CCC=C(C)C)c2oc(=O)cc([C@@H](O)CC)c2c1O [KAYEASSAMIN B] was tested, and the Cytotoxicity was 1 µM. CCC(C)C(=O)c1c(O)c(C/C=C(\C)CCC=C(C)C)c2oc(=O)cc([C@@H](O)CC)c2c1O (stereo not given in full) [KAYEASSAMIN C] was tested, and the Cytotoxicity was 4 µM. Molecule CC[C@H](O)c1cc(=O)oc2c(C/C=C(\C)CCC=C(C)C)c(O)c(C(=O)CC(C)C)c(O)c12 [KAYEASSAMIN D] has a Cytotoxicity of 1 µM. For CCCC(=O)c1c(O)c(CC=C(C)C)c2oc(=O)cc([C@@H](O)CC)c2c1O [KAYEASSAMIN E], the Cytotoxicity was 1 µM. For CCC(C)C(=O)c1c(O)c(CC=C(C)C)c2oc(=O)cc([C@@H](O)CC)c2c1O (stereo not given in full) [KAYEASSAMIN F], the Cytotoxicity was 2 µM. With CC[C@H](O)c1cc(=O)oc2c(CC=C(C)C)c(O)c(C(=O)CC(C)C)c(O)c12 [KAYEASSAMIN G] the Cytotoxicity was 1 µM. In the case of CCCC(=O)c1c(O)c(CC=C(C)C)c2oc(=O)cc3c2c1OC(C)C3 (stereo not given) [KAYEASSAMIN H], the Cytotoxicity is reported as 64 µM. For CCCC(=O)c1c(O)c2c(c3c([C@@H](O)CC)cc(=O)oc13)OC(C)(CCC=C(C)C)C=C2 (stereo not given in full) [KAYEASSAMIN I], the Cytotoxicity was 64 µM. CCCC(=O)c1c(O)c(CC=C(C)C)c2oc(=O)cc(-c3ccccc3)c2c1O [MAMMEA A/AC] showed a Cytotoxicity of 16 µM. In the case of CC(C)CC(=O)c1c2c(c3oc(=O)cc(-c4ccccc4)c3c1O)C=CC(C)(C)O2 [MAMMEIGIN], the Cytotoxicity is reported as 32 µM.

What follows are molecules tested on PANC-1 (assay: Cytotoxicity against human PANC1 cells in nutrient-deprived condition assessed as complete preferential cell death at 1 uM). Details: TDE = time-dependent effect.
Assay type: functional, cell-based
In short: (§1)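 PANC-1 cells (2×10^4 per well, 24 h preculture in DMEM, 37 °C, 5% CO₂) were PBS-washed and exposed in NDM or DMEM for 3, 6, 9, 12 and 24 h. Morphology was checked by phase-contrast microscopy at 20×. Cells were then washed and given 2 h of 10% WST-8 in DMEM, with absorbance read at 450 nm. Viability was taken from the mean of three wells.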
CC[C@H](O)c1cc(=O)oc2c(C/C=C(\C)CCC=C(C)C)c(O)c(C(=O)CC(C)C)c(O)c12 [KAYEASSAMIN D] was tested, and the Activity was “tde”.

The molecules below were run on PANC-1 (assay: Cytotoxicity against human PANC1 cells in nutrient-deprived condition assessed as preferential cell death within 3 hrs). Details: not given.
Assay type: functional, cell-based
In short: as §1
In the case of CCCC(=O)c1c(O)c(CC=C(C)C)c2oc(=O)cc([C@@H](O)CC)c2c1O [KAYEASSAMIN E], the Activity is reported as “Dose-dependent effect”.

Same assay, conditions: TDE = time-dependent effect
CC[C@H](O)c1cc(=O)oc2c(CC=C(C)C)c(O)c(C(=O)CC(C)C)c(O)c12 [KAYEASSAMIN G] was tested, and the Activity was “tde”.
